# An excerpt weighted towards active compounds, which were near 2% of everything screened.
# UHRF1 MBD2 ctr: UHRF1 methylated DNA binding inhibitors, primary screen, counter-screen for MBD2 inhibitor project, biochemical, TR-FRET, human UHRF1, single concentration | inhibition, % at 4.4 µM | E3 ubiquitin-protein ligase UHRF1 (Homo sapiens), Q96T88 | 370,000 compounds, 0.75% hits | UHRF1 binding to methylated oligo; in the data active = inhibition above about 21%;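 also: UHRF1 SRA domain binding a hemimethylated CpG hairpin DNA probe; 0% = median of test compound wells and 100% = reference inhibitor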
# ARFGAP1 inhibitor: inhibitors of rat ARFGAP1 GAP activity, primary screen, biochemical, fluorescence polarization, GDP tracer. ADP-ribosylation factor GTPase-activating protein 1 (Rattus norvegicus), Q62848. Arfgap1-stimulated ARF1 GTP hydrolysis, GDP FP detection. inhibition, % at 16.5 µM. 360,000 compounds, 0.26% hits;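 active = inhibition above a per-plate limit, mean inhibition of low control wells plus 3 SD, cut at about 25% in these data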;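 also: 0% = DMSO wells with enzyme and 100% = wells lacking Arfgap1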
#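 Material: rat Arfgap1 catalytic domain, aa 1-136; also added: human ARF1(Δ1-17)-GTP substrate; compound dosing: one concentration, 16.5 µM, DMSO 1.26%; incubation: GTP hydrolysis reaction 2 h at 25 °C; measured by: Tracer-displacement fluorescence polarization with EDTA stop, 620/688 nm; evaluation: % inhibition from polarization; repeats: one replicate per compound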
# TDP2 inh: human TDP2 enzyme inhibitors, primary screen, biochemical, epi absorbance, recombinant enzyme | Tyrosyl-DNA phosphodiesterase 2 (Homo sapiens), O95551 | T5PNP hydrolysis, p-nitrophenol absorbance 415 nm | inhibition, % at 12.8 µM | 370,000 compounds, 0.34% hits | AID 720702, 2013;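 active = inhibition above the mean of all tested compounds plus 3 SD, set per campaign, cut at about 25% in these data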;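 also: 0% = DMSO with enzyme and 100% = buffer with substrate but no TDP2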
#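 test system = human TDP2 enzyme | input = TDP2 enzyme at 120 nM final | medium = 50 mM Tris-HCl pH 7.5 with Mg2+, KCl, DTT, BSA | also added = T5PNP substrate, 5 mM | times = 2 h at 37 °C | technique = epi absorbance | benchmarks = high control without enzyme, low control DMSO plus TDP2 | replication = each compound tested once, singlicate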
# LEDGF integ inh: blockers of LEDGF/p75-dependent integrase strand transfer – biochemical, TR-FRET, high throughput, primary screen | HIV-1 integrase (with human LEDGF/p75) | TR-FRET IN-LEDGF/p75 DNA integration, Eu/Cy5 | inhibition, % at 3.7 µM | 370,000 compounds, 0.64% hits | AID 743269, 2014;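 active = inhibition above the screen-wide mean plus 3 SD, cut at about 13% in these data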;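 also: signal is the Cy5 over europium emission ratio at 671 and 618 nm; 0% = plate median of compound wells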
# ASAP1 inh: inhibitors of human ASAP1 ArfGAP activity, primary screen, biochemical, fluorescence polarization; Arf-GAP with SH3 domain, ANK repeat and PH domain-containing protein 1 (Homo sapiens), …; ASAP1-stimulated ARF1 GTP hydrolysis, GDP FP detection; inhibition, % at 16.5 µM; 360,000 compounds, 0.19% hits; AID 624377, 2012; in the data active = inhibition above about 25%;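 also: 0% = vehicle with enzyme and substrate and 100% = no enzyme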
# MBD2 DNA inh: inhibitors of MBD2 binding to methylated DNA, primary screen, biochemical, TR-FRET, DNA-binding domain, human. 370,000 compounds, 0.31% hits. inhibition, % at 4.4 µM. MBD2 binding to methylated oligonucleotide. Methyl-CpG-binding domain protein 2 (Homo sapiens), Q9UBB5. AID 686964, 2013; in the data active = inhibition above about 13%
# ARFGAP1 inh conf: ARFGAP1 inhibitor hit confirmation, biochemical, fluorescence polarization, triplicate; 890 compounds, 30% hits; inhibition, % at 16.5 µM; AID 651608, 2012; shares compounds with ARFGAP1 inhibitor; ARFGAP1-stimulated ARF1 GTP hydrolysis, GDP tracer FP;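 active = average inhibition over triplicates above the hit cutoff set in the earlier primary screen, cut at about 25% in these data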;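 also: 0% = Arfgap1 plus ARF1-GTP with DMSO and 100% = wells lacking Arfgap1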
# Target sequence (Q62848 whole entry, looked up): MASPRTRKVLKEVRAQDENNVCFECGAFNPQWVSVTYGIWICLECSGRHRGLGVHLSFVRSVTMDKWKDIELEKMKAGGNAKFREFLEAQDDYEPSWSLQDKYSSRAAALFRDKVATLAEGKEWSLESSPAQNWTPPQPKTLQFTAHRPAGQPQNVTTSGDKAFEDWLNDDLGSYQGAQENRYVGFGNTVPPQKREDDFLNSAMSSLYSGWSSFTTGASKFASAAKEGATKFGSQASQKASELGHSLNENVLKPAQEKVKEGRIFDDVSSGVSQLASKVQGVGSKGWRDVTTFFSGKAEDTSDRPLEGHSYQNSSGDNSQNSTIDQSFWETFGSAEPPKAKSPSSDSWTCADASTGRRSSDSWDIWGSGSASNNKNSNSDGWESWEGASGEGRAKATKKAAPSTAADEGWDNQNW
# * hit, by the source's call; . = no result given.
SMILES,UHRF1 MBD2 ctr,ARFGAP1 inhibitor,TDP2 inh,LEDGF integ inh,ASAP1 inh,MBD2 DNA inh,ARFGAP1 inh conf
O=C(CSc1nnc(Nc2ccccc2)s1)NC1CCCC1,-1,26*,12,-2,16,0,-4
COc1ccc(-n2c(SCC(N)=O)nc3sc4c(c3c2=O)CCN(C)C4)cc1,3,37*,-1,0,22,4,37*
COc1ccc(Oc2c(Cl)cnn(CC(=O)C(c3ccccc3)c3ccccc3)c2=O)cc1,1,.,-7,-2,.,5,.
COc1ccc(NC(=O)NNC(=O)COc2ccc3cc(Br)ccc3c2)cc1OC,-21,51*,-7,-39,8,-11,85*
Cc1coc2cc3oc(=O)c(CCC(=O)NCC(=O)O)c(C)c3cc12,0,9,1,2,-4,0,.
O=C(N[C@H]1CC[C@@H](CCNS(=O)(=O)c2ccccc2Cl)O[C@@H]1CO)c1ccccc1,3,-13,-12,4,-4,-3,.
Cc1cc(Br)ccc1OCCCN1CCC(C(O)(c2ccccc2)c2ccccc2)CC1,-1,.,-2,-2,.,-3,.
CCOc1cc(/C=N/n2c(C)nnc2C)ccc1O,-2,28*,2,0,5,0,7
O=C(CCc1c[nH]c2ccccc12)Nc1ccc(Nc2ccccc2)cc1,2,27*,0,-5,7,0,22
COc1ccc(NC(=O)C2CCN(c3ncnc4c3nc3n4CCCCC3)CC2)c(OC)c1,0,-12,-1,0,-19,-4,.
COc1ccc(NC(=O)CN(C)C(=O)c2cn(-c3ccccc3)nc2-c2ccc(Cl)cc2)cc1,-1,27*,2,0,1,6,9
CC(C)NC(=O)C1(C)Cc2c(-c3cccc(C(F)(F)F)c3)ccnc2O1 (centres undefined),38*,0,-13,2,-1,-8,.
COc1cc(NC(=O)C2CCCCC2)c(OC)cc1NC(=O)c1ccccc1,-4,-17,8,3,-7,-6,.
C[C@H](CO)N1C[C@H](C)[C@@H](CN(C)S(=O)(=O)c2cn(C)cn2)OCc2cnnn2CCCC1=O,0,51*,-4,2,-1,-1,-1
CC(C)NC(=O)c1ccccc1NC(=O)CN(c1ccc2c(c1)OCO2)S(C)(=O)=O,2,30*,5,-3,-13,-2,3
O=C(N/N=C/C=C\c1ccccc1[N+](=O)[O-])c1cc(-c2ccc3ccccc3c2)n[nH]1,4,30*,-6,-11,-2,-1,22
CC1CN(C(=O)c2ccccc2Oc2ccccc2)CC(C)O1 (centres undefined),33*,-2,8,3,5,4,.
CCOC(=O)c1oc2cccc(O)c2c1C,-4,5,3,-2,2,2,.
Nc1cc(N)nc(SCC(=O)N2CCc3ccccc32)n1,1,-13,-13,2,2,0,.
NC(=S)NN=Cc1nccc2ccccc12,-18,0,-5,1,-6,-8,.
C(#CC1=CCCCC1)CNCC1CC1,-3,.,0,4,.,-1,.
C[C@H]1[C@H](N(Cc2ccccc2)Cc2ccccc2)CC[C@@]23CCCN2C(=O)CCC[C@@H]13,0,.,-8,8,.,0,.
